This is an account of results in ChEMBL document CHEMBL1153016, “Dopamine- and tyramine-based derivatives of triazenes: activation by tyrosinase and implications for prodrug design” (Eur J Med Chem, 2009).

Series [1] can be described thus: Apparent partition coefficient in phosphate buffer of pH 7.4 by HPLC analysis. The class given is physicochemical. The method in brief: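 Log Pexp measured at room temperature in 1-octanol/pH 7.4 phosphate buffer, phases mutually pre-saturated. Compound dissolved in octanol and shaken 30 min to equilibrium. Each phase analysed by HPLC, octanol phase first diluted 1:10 in acetonitrile. P taken as the ratio of octanol to buffer peak area.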

Series [2] in a line: Chemical stability of the assessed as hydrolytic half life in phosphate buffer of pH 7.4 at 10 uM by HPLC analysis. The format is physicochemical. The method in brief: (§1)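 Hydrolysis at 37 °C in pH 7.4 PBS containing 20% DMSO, substrate 10^-5 M. Aliquots analysed by reversed-phase HPLC with UV at 300 nm to give half-life.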
In the next series the test system is tyrosinase. Description: Stability assessed as half life at 50 uM by HPLC analysis in presence of mushroom tyrosinase. The format is ADME. A digest of the protocol:
(§2)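 Mushroom tyrosinase at 100U/mL in pH 7.4 phosphate buffer (2.4 mL) with DMSO (0.6 mL), 37 °C. Prodrug added from 10^-2 M stock, final substrate 5 x 10^-5 M, incubated with gentle stirring. Consumption followed by HPLC with UV at 300 nm, giving half-life of activation. Km and Vmax determined; turnover number derived from Vmax.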

The next series is filed under the species Homo sapiens. Description: Stability assessed as hydrolytic half life in 80% human plasma at 10 uM by HPLC analysis.
Series [3] is described as follows: Ratio of chemical stability in phosphate buffer of pH 7.4 to chemical stability in human plasma. The class given is ADME.
Series [4] addresses T1, Tyrosinase (Agaricus bisporus) (UniProt O42713).
T1 sequence (whole entry): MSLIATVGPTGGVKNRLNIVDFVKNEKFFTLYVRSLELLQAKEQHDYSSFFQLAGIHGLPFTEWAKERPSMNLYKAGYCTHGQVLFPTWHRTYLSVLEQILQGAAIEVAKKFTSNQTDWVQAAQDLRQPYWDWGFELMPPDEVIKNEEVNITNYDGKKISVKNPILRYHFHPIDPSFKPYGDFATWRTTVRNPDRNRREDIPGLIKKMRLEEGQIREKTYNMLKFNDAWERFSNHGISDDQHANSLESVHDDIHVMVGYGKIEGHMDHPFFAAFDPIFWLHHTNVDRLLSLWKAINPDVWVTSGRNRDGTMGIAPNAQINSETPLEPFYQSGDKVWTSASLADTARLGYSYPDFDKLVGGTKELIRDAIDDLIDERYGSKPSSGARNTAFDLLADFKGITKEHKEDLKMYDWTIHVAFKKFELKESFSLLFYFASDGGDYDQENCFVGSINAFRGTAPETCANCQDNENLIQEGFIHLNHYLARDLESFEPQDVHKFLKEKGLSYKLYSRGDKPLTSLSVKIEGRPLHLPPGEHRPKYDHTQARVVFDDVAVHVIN
Description: Binding affinity to Mushroom tyrosinase assessed as compound turnover by HPLC analysis. A digest of the protocol:
as §2

The nature of series [5]: Chemical stability in phosphate buffer of pH 7.4 at 10 uM by HPLC analysis. The format is physicochemical. The settings on record: pH 7.4, 10 µM. The method in brief:
as §1

The subject of another series is Plasma. The experiment in a line: Stability in 80% human plasma at 10 uM by HPLC analysis. The format is ADME, cell-free. A digest of the protocol: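 Pooled heparinised human plasma from healthy donors, stored at –70 °C, diluted to 80% (v/v) with pH 7.4 isotonic phosphate buffer. Substrate 10^-5 M, incubated at 37 °C. At intervals, 200 µL aliquots quenched in 400 µL acetonitrile and centrifuged; supernatant analysed by HPLC for substrate and products to give half-life.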

Substrate in series [6]: CN(/N=N/c1ccc(C#N)cc1)C(=O)NCCc1ccc(O)cc1
Description: (§3) Activity at mushroom tyrosinase. The settings on record: Agaricus bisporus. A digest of the protocol: as §2

Substrate in series [7]: CCOC(=O)c1ccc(/N=N/N(C)C(=O)NCCc2ccc(O)c(O)c2)cc1
Described as §3. The settings on record: Agaricus bisporus. A digest of the protocol:
as §2

By logD is commonly meant lipophilicity at a set pH, counting ionised and neutral species. The half-life is the time needed for the level to fall by half in the phase considered. On to `CC(=O)c1ccc(/N=N/N(C)C(=O)NCCc2ccc(O)c(O)c2)cc1`, for which the pH-dependent lipophilicity (logD) in [1] was 3.24. Besides, the half-life at 10 µM in [2] was 15.1 h; in the series listed under Homo sapiens, 9.3 h. Further, in the series on tyrosinase, the half-life at 50 µM came to 0.165 h. The Ratio in series [3] is 1.5.

In the case of `NCCc1ccc(O)cc1`, the Activity in [4] came out at 25.9 s⁻¹.

Consider `CC(=O)c1ccc(/N=N/N(C)C(=O)NCCc2ccc(O)cc2)cc1`, for which the logD in [1] was determined as 3.25. In addition, the results for the Stability (in series [5]; in the series with Plasma) were 15 days and 2 days, respectively. Further, the half-life at 50 µM with tyrosinase was found to be 0.217 h.

Regarding `CCOC(=O)c1ccc(/N=N/N(C)C(=O)NCCc2ccc(O)c(O)c2)cc1`, the logD in [1] is 3.78. Moreover, the Activity in [4] stood at 6 s⁻¹. Further, the figures for the half-life at 10 µM (in [2]; in the series listed under Homo sapiens) were 20.8 h and 14.7 h, respectively. The half-life at 50 µM in the series on tyrosinase amounted to 0.102 h. Further, the Ratio in series [3] is 1.5.

With `CN(/N=N/c1ccc(C#N)cc1)C(=O)NCCc1ccc(O)cc1`, the logD in series [1] was determined as 2.89. In addition, the Stability in series [5] came to 15 days; in the series on Plasma, 2 days. For the same molecule, the Activity in series [4] was determined as 0.6 s⁻¹. The half-life at 50 µM in the series on tyrosinase worked out at 0.197 h.

Turning to `NCCc1ccc(O)c(O)c1`, the Activity in series [4] came to 439 s⁻¹.

As for `Cc1ccc(/N=N/N(C)C(=O)NCCc2ccc(O)cc2)cc1`, in series [1], the logD came to 3.9. For the same molecule, the half-life at 10 µM in series [2] is 364 h. For the same molecule, in the series on Plasma, the Stability is 2 days. The half-life at 50 µM in the series with tyrosinase came to 0.303 h.

`CCOC(=O)c1ccc(/N=N/N(C)C(=O)NCCc2ccc(O)cc2)cc1`: the logD in series [1] is 3.96. Also, the Stability in series [5] is 15 days. Moreover, the half-life at 50 µM in the series with tyrosinase was determined as 0.215 h. Also, the half-life at 10 µM in the series filed under Homo sapiens is 71.5 h.

Regarding `Cc1ccc(/N=N/N(C)C(=O)NCCc2ccc(O)c(O)c2)cc1`, in [1], the logD came to 4.17. The Stability in series [5] was 2 days. Besides, the half-life at 50 µM with tyrosinase came out at 0.14 h. Further, the half-life at 10 µM in the series filed under Homo sapiens was 5.66 h. For the same molecule, the Ratio in [3] came out at 1.5.

B1: Tyrosinase (Agaricus bisporus), O42713 (protein)
chain: MSLIATVGPTGGVKNRLNIVDFVKNEKFFTLYVRSLELLQAKEQHDYSSFFQLAGIHGLPFTEWAKERPSMNLYKAGYCTHGQVLFPTWHRTYLSVLEQILQGAAIEVAKKFTSNQTDWVQAAQDLRQPYWDWGFELMPPDEVIKNEEVNITNYDGKKISVKNPILRYHFHPIDPSFKPYGDFATWRTTVRNPDRNRREDIPGLIKKMRLEEGQIREKTYNMLKFNDAWERFSNHGISDDQHANSLESVHDDIHVMVGYGKIEGHMDHPFFAAFDPIFWLHHTNVDRLLSLWKAINPDVWVTSGRNRDGTMGIAPNAQINSETPLEPFYQSGDKVWTSASLADTARLGYSYPDFDKLVGGTKELIRDAIDDLIDERYGSKPSSGARNTAFDLLADFKGITKEHKEDLKMYDWTIHVAFKKFELKESFSLLFYFASDGGDYDQENCFVGSINAFRGTAPETCANCQDNENLIQEGFIHLNHYLARDLESFEPQDVHKFLKEKGLSYKLYSRGDKPLTSLSVKIEGRPLHLPPGEHRPKYDHTQARVVFDDVAVHVIN
By Km is commonly meant the substrate concentration at which the rate is half of its maximum. Usually Vmax stands for the top rate of the reaction or transport when substrate is in excess. For the molecule B1, in series [6], the Km is 310 µM and the Vmax amounted to 0.03 mM/min. In addition, in series [7], the Km came out at 710 µM and the maximal velocity (Vmax) was 0.31 mM/min.
